Results reported in PubChem BioAssay.
Records with an inconclusive call do not appear. Calls of active or inactive are those of the source.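 Rule for the calls, unless noted: active = inhibition over a set limit, the all-compound mean plus 3 SD, in both replicate runs; inconclusive = over that limit in just one replicate run; inactive = at or under that limit in both runs.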

Tests used:
[1] = S. cerevisiae growth inhibition in permissive medium (OD615), pilot counter-assay for S. cerevisiae lifespan shortening project, permissive growth control (AID 705;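 active = growth inhibition above 25% in both replicates, a cutoff set 3 SD above the mean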); conditions: OD615, 24 h, at 10 µM, stronger effect = higher value
Method in brief: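 System: S. cerevisiae with engineered DeaD lifespan system. Medium: SC raffinose/galactose permissive medium. Doses: single compound dose of 10 µM, 0.25% DMSO final. Schedule: 24 h exposure, 30 °C. Measured by: OD615 turbidity read. Read-out: growth inhibition.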

[2] = S. cerevisiae growth inhibition in restrictive medium, OD615, pilot screen, restrictive growth control, yeast lifespan reduction project (AID 706;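 active = growth inhibition above a set limit, 3 SD over mean compound inhibition, in both replicates, cut at about 43% in these data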;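 note: modified DeaD lifespan yeast strain shifted to restrictive glucose medium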); conditions: OD615, 48 h, at 10 µM, stronger effect = higher value
Method in brief: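 Assay system – genetically modified Saccharomyces cerevisiae, DeaD replicative lifespan assay strain · Medium – CSMM-D glucose medium · Doses – 10 µM compound, 0.25% DMSO · Times – 4 h pre-incubation, 48 h exposure at 30 °C · Signal – optical density at 615 nm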

[3] = doxorubicin toxicity protection in MRP-1 cells – H69AR cells, CellTiter-Glo, duplicate, MRP-1 activator project, pilot screen (AID 807;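 active = viability increase at or above a cutoff of the median across tested compounds plus 3 SD, cut at about 8.5% in these data, passing the limit was not always enough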;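 note: compound pretreatment 18-22 h then 72 h combined with doxorubicin; 0% = doxorubicin alone and 100% = vehicle without doxorubicin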); conditions: H69AR viability with doxorubicin, CellTiter-Glo luminescence; at 10 µM; stronger effect = higher value
[4] = viability of HCT116 without oncogenic beta-catenin – human colon tumor cells, pilot screen (AID 823;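 active = cell viability at or below a set limit in both duplicate runs, the limit being the all-compound median minus 4 SD, cut at about 23% in these data, passing the limit was not always enough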;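 note: 0% = wells killed by 20 µM Hyamine and 100% = untreated DMSO cell wells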); conditions: HCT116 beta-catenin knockout viability, CellTiter-Glo, 60 h; at 10 µM; stronger effect = lower value
[5] = viability of PTEN-null HCT116 cells – cell-based, HCT116 clonal line, CellTiter-Glo, pilot screen (AID 824;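 active = viability at or below 27.92% in each of two runs, the all-compound median minus 4 SD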;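 note: 0% = 20 µM Hyamine control and 100% = vehicle cell control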); conditions: HCT116 PTEN-deleted viability, 60 h, at 10 µM, stronger effect = lower value
[6] = RAM pathway blockade in budding yeast – dse1pr::URA3 reporter, 5-FOA selection, pilot screen (AID 869);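 note: 0% = DMSO wells with no growth and 100% = 10 µM 1-NA-PP1 with full growth; RAM network block rescues cells from 5-FOA so hits raise OD615 growth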; conditions: S. cerevisiae dse1pr::URA3 5-FOA growth, OD615, 2 d; at 10 µM; stronger effect = higher value; strain carries analog-sensitive mutant Cbk1 kinase
[7] = RAM signaling pathway blockade in yeast – S. cerevisiae, Pdr1DBD-CYC8 efflux-inhibited sensitized strain, primary screen (AID 1298;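 active = RAM network inhibition above 8.4% in each of two replicates, 3 SD over the compound average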;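 note: 0% = DMSO untreated cells without growth and 100% = 10 µM 1-NA-PP1 full growth; higher means more yeast growth rescued from 5-FOA killing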); conditions: S. cerevisiae cbk1-as DSE1-URA3 strain, 5-FOA growth OD615, 2 d; at 50 µM; stronger effect = higher value

COC1=C(OC)c2ccccc2C(C(=O)O)N/C1=C(/C)Nc1ccncc1 (configuration not stated)
inactive: growth inhibition [1] -5.63% | growth inhibition [2] -2.54% | viability increase [3] -0.91% | viability [4] 94.7% | viability [5] 91.5% | inhibition [6] 1.11% | RAM network inhibition [7] -1.82%

C=C(C)CSc1nnc(-c2ccc(OC)c(OC)c2)n1N
inactive: growth inhibition [1] 11.8% | growth inhibition [2] 7.34% | viability increase [3] -0.31% | viability [4] 96% | viability [5] 99.2% | inhibition [6] -0.36% | RAM network inhibition [7] 3.74%

COc1cccc(C2CC(c3cccc(OC)c3)n3nc(N)nc3N2)c1 (configuration not stated)
inactive: growth inhibition [1] -4.01% | growth inhibition [2] 3.82% | viability increase [3] -2.05% | viability [4] 95.2% | viability [5] 92.6% | inhibition [6] 0.07% | RAM network inhibition [7] 2.5%

COC(=O)C1=C(O)CSC1=Nc1cccc(C(F)(F)F)c1
inactive: growth inhibition [1] -1.75% | growth inhibition [2] 8.3% | viability increase [3] -0.93% | viability [4] 101% | viability [5] 96.3% | inhibition [6] 0.625% | RAM network inhibition [7] 3.1%

CC(=O)CSc1nc2ccc(Nc3nc(N4CCOCC4)nc(N4CCOCC4)n3)cc2s1
inactive: growth inhibition [1] 15.1% | growth inhibition [2] 38.6% | viability increase [3] -5.89% | viability [4] 66.6% | viability [5] 73.5% | inhibition [6] 0.87% | RAM network inhibition [7] 7.76%

CCC(=O)c1ccc(OCC(O)CN2C(=O)NC(C)(C)C2=O)cc1 (configuration not stated)
inactive: growth inhibition [1] -3.58% | growth inhibition [2] -3.1% | viability increase [3] -0.53% | viability [4] 100% | viability [5] 92.8% | inhibition [6] 1.6% | RAM network inhibition [7] 1.09%

CCN1CCN(S(=O)(=O)c2ccc3[nH]c(=O)oc3c2)CC1
inactive: growth inhibition [1] -9.66% | growth inhibition [2] -6.6% | viability increase [3] -0.48% | viability [4] 104% | viability [5] 107% | inhibition [6] 1.5% | RAM network inhibition [7] 4.74%

Nc1nc(N2CCOCC2)nc(N(c2ccccc2)c2ccccc2)n1
inactive: growth inhibition [1] -17.1% | growth inhibition [2] -9.3% | viability increase [3] -1.89% | viability [4] 107% | viability [5] 92.4% | inhibition [6] 1.93% | RAM network inhibition [7] 1.9%

O=S(=O)(c1ccc(N2CC=C(c3ccccc3)CC2)nc1)N1CCCC1
active: viability [4] 4.45% | viability [5] 3.3%
inactive: growth inhibition [1] -6.39% | growth inhibition [2] -12.5% | viability increase [3] -7% | inhibition [6] 2.18% | RAM network inhibition [7] 2.69%

N#Cc1ccc(Oc2cccc(C(=O)O)c2)cc1C#N
inactive: growth inhibition [1] -13.1% | growth inhibition [2] -3.21% | viability increase [3] -0.11% | viability [4] 94.8% | viability [5] 92.7% | inhibition [6] 1.34% | RAM network inhibition [7] 2.14%

COc1ccc(N2C(=O)C3CCCN3C2c2cccc(OC)c2)cc1 (configuration not stated)
inactive: growth inhibition [1] 2.15% | growth inhibition [2] -0.935% | viability increase [3] -1.99% | viability [4] 98.9% | viability [5] 104% | inhibition [6] 1.75% | RAM network inhibition [7] -1.67%

COc1cccc(NS(=O)(=O)c2cn(C)c(=O)n(C)c2=O)c1
inactive: growth inhibition [1] -11% | growth inhibition [2] -3.64% | viability increase [3] -0.89% | viability [4] 93.7% | viability [5] 92.9% | inhibition [6] 2.42% | RAM network inhibition [7] 0.89%

CCCOC(=O)C1=C(C)NC2=C(C(=O)C(C(=O)OC)C(C)C2)C1c1ccc(N(CC)CC)cc1 (configuration not stated)
inactive: growth inhibition [1] -10.6% | growth inhibition [2] -19.6% | viability increase [3] -3.23% | viability [4] 65.7% | viability [5] 56.8% | inhibition [6] 1.56% | RAM network inhibition [7] 1.46%

Cc1cc(C)n(C(=O)c2ccc(NC(=O)C3CC3)cc2)n1
inactive: growth inhibition [1] -8.57% | growth inhibition [2] -4.89% | viability increase [3] 1.99% | viability [4] 102% | viability [5] 91.3% | inhibition [6] 1.58% | RAM network inhibition [7] 5.67%

COCCOC(=O)C1=C(C)NC2=C(C(=O)CCC2)C1c1ccc(N(C)C)cc1 (configuration not stated)
inactive: growth inhibition [1] -4.38% | growth inhibition [2] -19.9% | viability increase [3] -1.53% | viability [4] 98.6% | viability [5] 93.4% | inhibition [6] 0.975% | RAM network inhibition [7] 4.47%

COCCNC(=O)CN1C(=O)CC(C)(C)S(=O)(=O)c2ccccc21
inactive: growth inhibition [1] -2.02% | growth inhibition [2] -10.2% | viability increase [3] 1.42% | viability [4] 109% | viability [5] 101% | inhibition [6] 0.31% | RAM network inhibition [7] -0.36%
